Assay results reported in ChEMBL document CHEMBL4706601, “The endocannabinoid system dual-target ligand N-cycloheptyl-1,2-dihydro-5-bromo-1-(4-fluorobenzyl)-6-methyl-2-oxo-pyridine-3-carboxamide improves disease severity in a mouse model of multiple sclerosis” (Eur J Med Chem, 2020).
Activity calls are given as the source filed them. No cut-off for these calls is given here.

Assays:
[1] = biological target: Cannabinoid receptor 1 (Rattus norvegicus) (UniProt P20272); assay: Agonist activity at CB1R in Sprague-Dawley rat hippocampal synaptosomes assessed as inhibition of 4-AP evoked glutamate release at 10 uM preincubated for 8 mins followed by 4-AP addition by HPLC analysis; assay type: subcellular; conditions: Hippocampus, filed as agonist
Chain of Cannabinoid receptor 1 (Rattus norvegicus) (P20272 whole entry, the tested form may be a part): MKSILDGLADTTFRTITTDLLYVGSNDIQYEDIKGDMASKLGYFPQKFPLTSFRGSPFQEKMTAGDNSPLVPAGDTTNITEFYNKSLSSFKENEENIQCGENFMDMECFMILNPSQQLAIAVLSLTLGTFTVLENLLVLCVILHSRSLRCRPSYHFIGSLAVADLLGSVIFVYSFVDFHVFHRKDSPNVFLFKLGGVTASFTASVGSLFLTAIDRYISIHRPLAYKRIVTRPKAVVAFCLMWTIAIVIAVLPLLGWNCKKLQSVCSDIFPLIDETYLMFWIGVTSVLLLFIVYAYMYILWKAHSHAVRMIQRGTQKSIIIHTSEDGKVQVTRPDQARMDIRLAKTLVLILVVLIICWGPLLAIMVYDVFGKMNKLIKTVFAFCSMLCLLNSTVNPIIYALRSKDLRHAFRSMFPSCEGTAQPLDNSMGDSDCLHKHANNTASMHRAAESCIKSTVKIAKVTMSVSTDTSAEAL
Method in brief: (§1)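 Rat (male Sprague Dawley, 200-250 g) hippocampal synaptosomes from Percoll gradient, superfused at 37 °C (0.5 ml/min); 4-AP 600 μM for 2 min. Compounds and antagonists (SR141716A, SR144528, 1 μM) added 8 min before 4-AP and kept during it; basal effects tested by 2-min exposure alone. Endogenous glutamate by HPLC as pmol/mg protein; overflow = stimulated minus basal in control chambers; n = 3–9, triplicate.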

[2] = biological target: Cannabinoid receptor 1 (Rattus norvegicus) (UniProt P20272); assay: Agonist activity at CB1R in Sprague-Dawley rat hippocampal synaptosomes assessed as inhibition of 4-AP evoked glutamate release at 1 uM preincubated for 8 mins followed by 4-AP addition by HPLC analysis; assay type: subcellular; conditions: Hippocampus; method in brief: as §1
[3] = tested on: Mus musculus; assay: Antiinflammatory activity in MOG (35 to 55 residues)/pertussis toxin-induced experimental autoimmune encephalomyelitis C57BL/6J mouse model assessed as improvement in early stage disease severity at 10 mg/kg, ip dosed once daily for 20 days starting from day 10 to 16 post immunization and measured at day 2 to 4 post treatment; assay type: functional, organism-based; conditions: time 2-4 day
Method in brief: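 Active EAE in mice: 200 µg MOG35-55 in CFA (4 mg/ml M. tuberculosis) s.c. at hips and tail root, plus pertussis toxin 300 ng i.p. after immunization and 48 h later. Daily i.p. dosing (DMSO vehicle) for 20 days from each mouse's onset (day 10–16); onset = day 1. Daily clinical score; multiple t-tests with Holm-Sidak.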

Cc1c(Br)cc(C(=O)NC2CCCCCC2)c(=O)n1Cc1ccc(F)cc1
Activity [1]: Active
Activity [2]: inactive
Activity [3]: Active
